In ChEMBL document CHEMBL4425160, “DABCO-catalyzed one-pot three component synthesis of dihydropyrano[3,2-c]chromene substituted quinazolines and their evaluation towards anticancer activity” (Bioorg Med Chem Lett, 2016):

Assays:
[1] = system: MDA-MB-231; test: Cytotoxicity against human MDA-MB-231 cells assessed as cell growth inhibition after 48 hrs by MTT assay; assay type: functional, cell-based; details: MDA-MB-231, 48 h
Summary of the method: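 Cells counted by trypan blue exclusion, seeded at 1×10^4 per well in DMEM with 10% FBS, and left 24 h. They were then exposed to a concentration series for 48 h at 37°C. Serum-free medium with MTT was added for 4 h, formazan was dissolved in DMSO, and A570 was read minus A690. IC50 was read from the 50% viability point versus DMSO+DMEM controls.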

[2] = system: MDA-MB-231; test: Cytotoxicity against human MDA-MB-231 cells assessed as cell growth inhibition at 100 uM after 48 hrs by MTT assay; assay type: functional; details: MDA-MB-231, 48 h, read-out: GI
Summary of the method: (§1)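 MTT growth assay. 1×10^4 cells were seeded in DMEM with 10% FBS and incubated 24 h. Each compound was then applied at the stated single concentration for 48 h at 37°C, followed by MTT for 4 h. Formazan was solubilized in DMSO and absorbance read at 570 nm with 690 nm background subtraction. Inhibition is relative to control cells given DMSO+DMEM.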

[3] = system: MDA-MB-231; test: Cytotoxicity against human MDA-MB-231 cells assessed as cell growth inhibition at 50 uM after 48 hrs by MTT assay; assay type: functional; details: MDA-MB-231, 48 h, read-out: GI; summary of the method: as §1

| Structure (SMILES) | IC50 [1] [µM] | inhibition of growth at 100 µM [2] [%] | inhibition of growth at 50 µM [3] [%] |
| --- | --- | --- | --- |
| CCOC(=O)C1=C(N)Oc2c(c(=O)oc3cc(OC)c(Cl)cc23)C1c1nc(OCc2ccccc2)c2ccccc2n1 (centres undefined) | > 100 | – | – |
| CCOC(=O)C1=C(N)Oc2c(c(=O)oc3cc(OC)ccc23)C1c1nc(OCc2ccccc2)c2ccccc2n1 (centres undefined) | > 100 | – | – |
| CCOC(=O)C1=C(N)Oc2c(c(=O)oc3cc(C)c(C)cc23)C1c1nc(OCc2ccccc2)c2ccccc2n1 (centres undefined) | > 100 | – | – |
| CCOC(=O)C1=C(N)Oc2c(c(=O)oc3c(Br)cc(Cl)cc23)C1c1nc(OCc2ccccc2)c2ccccc2n1 (centres undefined) | 28.3 | > 95 | 80 |
| CCOC(=O)C1=C(N)Oc2c(c(=O)oc3c(Cl)cc(Cl)cc23)C1c1nc(OCc2ccccc2)c2ccccc2n1 (centres undefined) | > 100 | – | – |
| CCOC(=O)C1=C(N)Oc2c(c(=O)oc3ccccc23)C1c1nc(OCc2ccccc2)c2ccccc2n1 (centres undefined) | > 100 | – | – |
| CCOC(=O)C1=C(N)Oc2c(c(=O)oc3ccc(F)cc23)C1c1nc(OCc2ccccc2)c2ccccc2n1 (centres undefined) | > 100 | – | – |
